In general, IC50 refers to the point on the concentration scale where inhibition reaches its midpoint. Usually clearance stands for a measure of how efficiently the substance is removed, as volume per time. Broadly, the ED50 is the midpoint of the dose-response relation. For orientation: Cmax means the maximum level reached in the sampled fluid or tissue. In general, AUC refers to concentration integrated over time.

Each structure is given as a SMILES string.

The target of data set [1] is T1, Glutamate receptor 1 (Homo sapiens, UniProt P42261). The data set can be described thus: Antagonist activity at human iGluA1 receptor flop isoform expressed in CHO-S cells coexpressing TARP gamma-8 and human EAAT3 assessed as inhibition of glutamate-induced increase in intracellular calcium levels after 2 mins followed by cyclothiazide/glutamate addition by fluo-4 AM dye based fluorescence imaging plate reader method. In kind it is cell-based. The method in brief: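 Transiently transfected CHO-S cells (human GluA1Q flop with TARP γ-8 and human EAAT3, DNA ratio 2:3), frozen, thawed, plated overnight at 37 °C; Fluo-4 AM loading 2 h at 22 °C. Compound added, then 2 min later glutamate (5 μM final); cyclothiazide (20 μM) plus glutamate (45 μM) 2 min after. FLIPR Ca2+ read; inhibition relative to 167 μM nonselective antagonist and buffer baseline; four-parameter logistic IC50; mean ± SEM, n ≥ 2.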
T1 sequence (P42261 whole entry, canonical isoform): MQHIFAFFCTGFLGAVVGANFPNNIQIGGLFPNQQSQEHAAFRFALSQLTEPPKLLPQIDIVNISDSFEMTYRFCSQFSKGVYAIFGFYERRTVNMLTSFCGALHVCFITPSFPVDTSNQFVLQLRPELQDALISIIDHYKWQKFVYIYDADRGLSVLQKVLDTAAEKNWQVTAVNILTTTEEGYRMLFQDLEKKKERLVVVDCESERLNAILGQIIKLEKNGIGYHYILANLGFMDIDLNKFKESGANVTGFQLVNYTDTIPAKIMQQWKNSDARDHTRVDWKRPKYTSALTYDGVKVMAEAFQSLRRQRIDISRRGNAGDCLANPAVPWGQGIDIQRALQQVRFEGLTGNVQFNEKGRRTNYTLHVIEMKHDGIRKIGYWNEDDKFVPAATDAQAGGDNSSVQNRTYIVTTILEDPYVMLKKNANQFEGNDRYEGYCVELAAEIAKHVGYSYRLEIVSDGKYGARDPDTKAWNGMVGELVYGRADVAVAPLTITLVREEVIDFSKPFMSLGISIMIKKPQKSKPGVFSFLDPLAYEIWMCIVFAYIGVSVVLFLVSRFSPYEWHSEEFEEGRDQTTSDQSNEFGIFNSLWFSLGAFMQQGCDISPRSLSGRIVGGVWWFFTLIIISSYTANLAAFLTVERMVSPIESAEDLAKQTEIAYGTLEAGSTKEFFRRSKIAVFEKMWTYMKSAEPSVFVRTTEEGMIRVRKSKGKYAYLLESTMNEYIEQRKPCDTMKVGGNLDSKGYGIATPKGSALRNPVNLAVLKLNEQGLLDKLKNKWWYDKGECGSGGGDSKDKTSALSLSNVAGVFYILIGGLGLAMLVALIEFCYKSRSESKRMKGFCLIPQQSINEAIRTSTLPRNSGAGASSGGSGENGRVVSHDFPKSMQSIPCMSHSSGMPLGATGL

Data set [2] addresses T1, Glutamate receptor 1. The data set can be described thus: Antagonist activity at human iGluA1 receptor flip isoform expressed in CHO-S cells assessed as inhibition of glutamate-induced increase in intracellular calcium levels after 2 mins followed by cyclothiazide/glutamate addition by fluo-4 NW dye based fluorescence imaging plate reader method. It is filed as cell-based.

Data set [3] in a line: Clearance in rat. In kind it is ADME, organism-based. The conditions noted are these: in vivo.
Data set [4] concerns the target T1, Glutamate receptor 1. The data set can be described thus: Antagonist activity at human iGluA1 receptor flop isoform expressed in CHO-S cells coexpressing TARP gamma-2 assessed as inhibition of glutamate-induced increase in intracellular calcium levels after 2 mins followed by cyclothiazide/glutamate addition by fluo-4 AM dye based fluorescence imaging plate reader method. In kind it is cell-based. A general note: Calcium flux is commonly read through the fluorescence of an indicator in the cells.

Data set [5] has as its target T2, Cytochrome P450 1A2 (Homo sapiens, UniProt P05177).
T2 sequence (P05177 whole entry): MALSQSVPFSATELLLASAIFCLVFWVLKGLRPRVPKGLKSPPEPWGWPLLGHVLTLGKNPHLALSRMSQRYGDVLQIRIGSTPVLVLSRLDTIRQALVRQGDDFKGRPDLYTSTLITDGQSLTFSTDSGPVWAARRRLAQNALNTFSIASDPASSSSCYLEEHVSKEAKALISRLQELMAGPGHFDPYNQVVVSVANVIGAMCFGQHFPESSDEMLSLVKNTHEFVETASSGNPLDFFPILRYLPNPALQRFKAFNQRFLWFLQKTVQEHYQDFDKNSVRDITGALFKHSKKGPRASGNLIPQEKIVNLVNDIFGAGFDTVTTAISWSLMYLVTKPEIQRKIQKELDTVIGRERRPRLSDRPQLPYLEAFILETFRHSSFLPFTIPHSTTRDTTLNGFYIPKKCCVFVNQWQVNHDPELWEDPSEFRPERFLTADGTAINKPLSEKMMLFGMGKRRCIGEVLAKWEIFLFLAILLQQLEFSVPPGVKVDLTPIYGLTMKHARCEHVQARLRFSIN
The data set can be described thus: Inhibition of human CYP1A2. It is filed as ADME.

Data set [6] concerns Rattus norvegicus. Nature of the data set: Anticonvulsant activity in po dosed Sprague-Dawley rat assessed as inhibition of pentylenetetrazole-induced clonic convulsions administered 30 mins prior to PTZ dosing measured over 30 mins. In kind it is functional.
Data set [7] relates to Rattus norvegicus. Nature of the data set: Protective index, ratio of TD50 for motor impairment to ED50 for inhibition of pentylenetetrazole-induced clonic convulsions in po dosed Sprague-Dawley rat. The method in brief: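 PI = inverted screen TD50 divided by PTZ ED50. For the ED50, rats were dosed orally 30 min before PTZ (35 mg/kg, sc), with n = 10 per group. Read-out was % block of clonic convulsions; ED50 given with 95% confidence limits.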

The test system of data set [8] is Rattus norvegicus. Nature of the data set: Toxicity in Sprague-Dawley rat assessed as motor impairment at 30 mg/kg, po by inverted screen test. In kind it is organism-based. Particulars: in vivo. The method in brief:
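Oral dosing in rats, then inverted screen motor-function score. Plasma exposure measured. Mean ± SEM of ≥4 rats/group, compared with vehicle control.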

The target in data set [9] is T1, Glutamate receptor 1. Nature of the data set: Antagonist activity at human iGluA1 receptor flop isoform expressed in CHO-S cells coexpressing TARP gamma-3 assessed as inhibition of glutamate-induced increase in intracellular calcium levels after 2 mins followed by cyclothiazide/glutamate addition by fluorescence imaging plate reader method. It is filed as cell-based. The method in brief: (§1)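 Human GluA1 flop transiently co-expressed with the TARP subtype in CHO-S cells. Frozen cells were thawed, plated at 50,000 cells/well and cultured overnight at 37 °C. Buffer was HBSS with 20 mM HEPES pH 7.4, 2.5 mM probenecid and 4 mM CaCl2. Compound was added, then cyclothiazide (20 μM final) plus glutamate (45 μM final). FLIPR Ca2+ read, normalised to full antagonist block and buffer baseline. Four-parameter IC50; mean ± SEM, n ≥ 2.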

Data set [10] deals with T1, Glutamate receptor 1. The data set can be described thus: Antagonist activity at human iGluA1 receptor flop isoform expressed in CHO-S cells coexpressing TARP gamma-4 assessed as inhibition of glutamate-induced increase in intracellular calcium levels after 2 mins followed by cyclothiazide/glutamate addition by fluorescence imaging plate reader method. It is filed as cell-based. The method in brief: as §1

The target in data set [11] is T2, Cytochrome P450 1A2. The data set can be described thus: Induction of CYP1A2 in human hepatocytes at 0.2 to 20 uM compared to omeprazole. In kind it is ADME, cell-based, Hepatocyte. The method in brief:
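Human hepatocytes treated over a concentration range; CYP1A2 fold induction expressed as percent of omeprazole; >30% taken as induction, <15% as none.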

Data set [12] concerns Hepatocyte. Nature of the data set: Drug metabolism in rat hepatocytes assessed as oxidative metabolite formation. In kind it is ADME, cell-based.
Data set [13] concerns Hepatocyte. The data set can be described thus: Drug metabolism in human hepatocytes assessed as glucuronidation. It is filed as ADME, cell-based.
For data set [14], the system named is Hepatocyte. Nature of the data set: Drug metabolism in human hepatocytes assessed as oxidative metabolite formation. In kind it is ADME, cell-based.
Data set [15] relates to Hepatocyte. Nature of the data set: Drug metabolism in rat hepatocytes assessed as glucuronidation. In kind it is ADME, cell-based.
Data set [16] can be described thus: Cmax in rat plasma at 30 mg/kg, po measured on day 4. It is filed as ADME, organism-based. Also noted: dose 30 mg/kg, route oral. The method in brief: (§2)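 Rats dosed orally at 30 mg/kg for 4 days; plasma Cmax and AUC determined.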
The nature of data set [17]: AUC in rat plasma at 30 mg/kg, po measured on day 4. It is filed as ADME, organism-based. The method in brief:
as §2

Data set [18] in a line: Cmax in rat plasma at 30 mg/kg, po measured on day 1. It is filed as ADME, organism-based. Further details: dose 30 mg/kg, route oral.
Data set [19] can be described thus: AUC in rat plasma at 30 mg/kg, po measured on day 1. It is filed as ADME, organism-based.
The subject of data set [20] is UGT. Nature of the data set: Drug metabolism assessed as UGT-mediated compound glucuronidation in human liver microsomes. It is filed as ADME. Particulars: read-out: Drug metabolism. The method in brief:
(§3)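 Microsomes incubated with appropriate cofactors for UGT; percent metabolism, n = 1.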

The test system of data set [21] is Hepatocyte. The data set can be described thus: Drug metabolism in human hepatocytes assessed as sulfation by LC/MS/MS analysis. In kind it is ADME, cell-based.
The subject of data set [22] is Hepatocyte. The data set can be described thus: Drug metabolism in rat hepatocytes assessed as glucuronidation by LC/MS/MS analysis. In kind it is ADME, cell-based.
Data set [23] relates to UGT. The data set can be described thus: Drug metabolism assessed as UGT-mediated compound glucuronidation in rat liver microsomes. In kind it is ADME. The conditions noted are these: read-out: Drug metabolism. The method in brief:
as §3
On the technique in general: Liver microsomes are a subcellular fraction often used to study metabolism.

Turning to `CN(c1ccc2[nH]c(=O)sc2c1)c1nc(-c2ccccn2)cs1`, the IC50 in [1] was 70 nM; in data set [2], > 83.3 µM; in data set [4] it was > 83.3 µM; in data set [5] it was 360 nM. Also, the clearance in data set [3] amounted to 96.6 mL/min/kg.
For `C[C@@H](c1ccc2[nH]c(=O)sc2c1)c1ccn(-c2ccc(F)cn2)n1`, the results for the IC50 in data set [1], in data set [2] and in data set [4] were 53.6 nM, 83.3 µM and 83.3 µM, respectively. In data set [3], this molecule came in with a clearance of 42.2 mL/min/kg.
For the molecule `N#Cc1ccccc1-c1cc(-c2ccccn2)cn(-c2ccccc2)c1=O` [PERAMPANEL], the ED50 in [6] amounted to 10.6 mg/kg. In data set [7], the “Ratio TD50/ED50” value is on record as 0.4. Moreover, the half-maximal inhibitory concentration (IC50) came out at 1180 nM in data set [1]; 6.51 µM in data set [2]; 243 nM in [9]; 623 nM in data set [10]; 0.485 µM in data set [4]. The Activity result in data set [8] was “Toxic”.
As to `C[C@H](c1ccc2[nH]c(=O)sc2c1)c1ccn(-c2ccc(CCO)cn2)n1`, the results for the IC50 in data set [1], in data set [2] and in [4] were 2820 nM, 9.26 µM and 9.26 µM, respectively.
As to `CCOCCN(c1ccc2[nH]c(=O)sc2c1)c1nc(-c2ccccn2)cs1`, the IC50 in data set [1] was 22 nM.
For the molecule `C[C@@H](c1ccc2[nH]c(=O)sc2c1)c1ccn(-c2ccccn2)n1`, the IC50 in data set [1] is 50.9 nM; in [2] it was 9.26 µM; in data set [4], 83.3 µM; in data set [5], > 10000 nM. The clearance in [3] came out at 99 mL/min/kg. The Activity in data set [11] was < 15%.
As to `CC(c1ccc2[nH]c(=O)sc2c1)c1ccn(-c2ccccn2)n1` (racemic), the IC50 in [1] came to 122 nM; in data set [2], 83.3 µM; in [4] it was 83.3 µM; in data set [5] it was 8680 nM. Moreover, the clearance in data set [3] was found to be 115 mL/min/kg. Further, the Drug metabolism entry in [12], in data set [13], in data set [14] and in data set [15] was “metabolite_detected” each time. Besides, the Activity in data set [11] is listed as < 15%.
On to `CN(c1ccc2[nH]ncc2c1)c1nc(-c2ccccn2)cs1`, for which the peak concentration (Cmax) was found to be 1930 ng/mL in data set [16] and 3740 ng/mL in [18]. Besides, the AUC in data set [17] is 3150 ng·h/mL; in data set [19] it was 52300 ng·h/mL. Also, the IC50 in [1] was 147 nM; in data set [2] it was > 83.3 µM; in [4], > 83.3 µM; in data set [5] it was 222 nM. For the same molecule, in data set [3], the clearance amounted to 71.5 mL/min/kg.
`CN(c1ccc2[nH]ncc2c1)c1ccn(-c2ccccn2)n1`: the IC50 is 353 nM in [1], > 83.3 µM in data set [2], > 83.3 µM in data set [4] and 230 nM in [5]. This molecule gave a clearance in [3] of 61.3 mL/min/kg.
For `C[C@@H](c1ccc2[nH]c(=O)sc2c1)c1ccn(-c2ccc(CCC(C)(C)O)cn2)n1`, the 50% inhibitory concentration (IC50) in data set [1] worked out at 160 nM; in data set [2], 9.26 µM; in data set [4] it was 9.26 µM. The molecule also gave a clearance in data set [3] of 6 mL/min/kg.
Turning to `CN(c1ccc(O)cc1)c1nc(-c2ccccn2)cs1`, the IC50 in [1] was 2970 nM; in data set [2] it was > 83.3 µM; in data set [9], > 83300 nM; in [10], > 83300 nM; in data set [4], > 83.3 µM. For the same molecule, in [3], the clearance is 234 mL/min/kg. For the same molecule, the metabolised is 33% in data set [20] and 99% in data set [23]. The Drug metabolism result in [21] and in data set [22] was “metabolite_detected” throughout.
Consider `Cn1ccc(CN(c2ccc3[nH]ncc3c2)c2nc(-c3ccccn3)cs2)n1`, for which the IC50 was 53.9 nM in [1], 83.3 µM in data set [2], 83.3 µM in [4] and > 10000 nM in data set [5]. The Activity in data set [11] was < 15%.
Consider `C[C@@H](c1ccc2[nH]c(=O)sc2c1)c1ccn(-c2ccc(CCO)cn2)n1`, for which the values for the IC50 in [1], in data set [2] and in data set [4] were 61.6 nM, 83.3 µM and 25.7 µM, respectively. For the same molecule, the clearance in [3] turned out to be 16.3 mL/min/kg.
Regarding `C[C@H](c1ccc2[nH]c(=O)sc2c1)c1ccn(-c2ccccn2)n1`, the IC50 turned out to be 615 nM in [1], 9.26 µM in [2], 83.3 µM in data set [4] and 4670 nM in data set [5]. Moreover, the clearance in [3] turned out to be 144 mL/min/kg. Also, in data set [11], the Activity is reported as < 15%.
For `C[C@H](c1ccc2[nH]c(=O)sc2c1)c1ccn(-c2ccc(OCCO)cn2)n1`, the IC50 amounted to 1790 nM in data set [1], 9.26 µM in data set [2] and 9.26 µM in data set [4].

The values are drawn from ChEMBL document CHEMBL3822422, “Discovery of the First α-Amino-3-hydroxy-5-methyl-4-isoxazolepropionic Acid (AMPA) Receptor Antagonist Dependent upon Transmembrane AMPA Receptor Regulatory Protein (TARP) γ-8” (J Med Chem, 2016).
